# Results gathered from unrelated publications.
# Protocols differ between the studies behind these lines.
# Organism: Staphylococcus epidermidis
# Effect on: microbial growth
Compound,assay,test system,conditions,MIC
NCCCC[C@H](N)C(=O)Nc1ccc(-n2nc(C(F)(F)F)cc2-c2ccc3c(ccc4ccccc43)c2)cc1,broth dilution,ATCC35984,24 h,4 µg/mL
CC(C)Oc1c(NC(=O)c2ccc(NC(=O)[C@H](CC(N)=O)NC(=O)c3ccc(NC(=O)c4ccc(C#N)s4)cc3)cc2)ccc(C(=O)Nc2ccc(C(=O)O)cc2)c1O,,DSM28765,,0.5 µg/mL
O=C(O)CN1C(=O)/C(=C/c2c3ccccc3c(-c3ccc(N(c4ccccc4)c4ccccc4)cc3)c3ccccc23)SC1=S,broth dilution,ATCC12228,,> 1000 µg/mL
NCCCC[C@H](N)C(=O)Nc1ccc(-n2nc(C(F)(F)F)cc2-c2ccc3c(c2)Nc2ccccc2S3)cc1,broth dilution,ATCC35984,24 h,4 µg/mL
CC[C@H]1OC(=O)[C@H](C)[C@@H](O[C@H]2C[C@@](C)(OC)[C@@H](O)[C@H](C)O2)[C@H](C)[C@@H](O[C@@H]2O[C@H](C)C[C@H](N(C)C)[C@H]2O)[C@](C)(O)C[C@@H](C)C(=O)[C@H](C)[C@@H](O)[C@]1(C)O,broth dilution,12228,,0.78 µM
CC(C)Oc1c(-n2cc(-c3ccc(NC(=O)C(CC(N)=O)NC(=O)c4ccc(NC(=O)c5ccc(C#N)cc5)cc4)cc3)nn2)ccc(C(=O)Nc2ccc(C(=O)O)cc2)c1O (centres unmarked),,DSM28765,,0.125 µg/mL
O=C(Nc1ncc([N+](=O)[O-])s1)C1CCCCC1,broth dilution,,,31.3 µM
CN[C@H](CC(C)C)C(=O)N[C@H]1C(=O)N[C@@H](CC(N)=O)C(=O)N[C@H]2C(=O)N[C@H]3C(=O)N[C@H](C(=O)N[C@H](C(=O)O)c4cc(O)cc(O)c4-c4cc3ccc4O)[C@H](O)c3ccc(c(Cl)c3)Oc3cc2cc(c3O[C@@H]2O[C@H](CO)[C@@H](O)[C@H](O)[C@H]2O[C@H]2C[C@](C)(N)[C@H](O)[C@H](C)O2)Oc2ccc(cc2Cl)[C@H]1O,broth dilution,ATCC12228,,0.98 µg/mL
NC[C@H]1O[C@H](O[C@H]2[C@H](O)[C@@H](O[C@H]3O[C@H](CO)[C@@H](O)[C@H](N)[C@H]3O)[C@H](N)C[C@@H]2N)[C@H](N)C[C@@H]1O,broth dilution,12228,,0.78 µM
CC(C)Oc1c(NC(=O)c2ccc(NC(=O)c3ccc(NC(=O)[C@H](CC(N)=O)NC(=O)c4ccc(NC(=O)c5ccc(C#N)s5)cc4)cc3)c(OC(C)C)c2O)ccc(C(=O)O)c1O,,DSM28765,,≤ 0.03 µg/mL
O=C(O)CN1C(=O)/C(=C/c2c3ccccc3c(-c3ccc(N(c4ccccc4)c4ccccc4)cc3)c3ccccc23)NC1=S,broth dilution,ATCC12228,,> 1000 µg/mL
